System: CCRF-CEM
Experiment: In vitro growth inhibitory activity against CCRF-CEM (human lymphoblastic leukemic) cells.
Format: functional
Settings: read-out: ID50 (the source's name)
Outline: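 Human lymphoblastic leukemia CCRF-CEM cultures exposed to drug for 48 h. The value is the concentration inhibiting culture growth by 50% relative to untreated controls.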

Row | SMILES | IC50 [nM]
1 | COc1cccc2c1C(=O)c1c(O)c3c(c(O)c1C2=O)C=C(C(C)=O)C[C@@H]3O | 10000
2 | CCCCC(=O)OCC(=O)[C@@H]1Cc2c(O)c3c(c(O)c2[C@@H](OC2CC(NC(=O)C(F)(F)F)C(O)C(C)O2)C1)C(=O)c1c(OC)cccc1C3=O (stereo partly drawn) | 4710
3 | CCCCC(=O)OCC(=O)[C@]1(O)Cc2c(O)c3c(c(O)c2[C@@H](OC2CC(NC(=O)C(F)(F)F)C(O)C(C)O2)C1)C(=O)c1c(OC)cccc1C3=O (stereo partly drawn) | 230
4 | COc1ccc(C(OCC(=O)C2=Cc3c(O)c4c(c(O)c3[C@@H](OC3CC(NC(=O)C(F)(F)F)C(O)C(C)O3)C2)C(=O)c2c(OC)cccc2C4=O)(c2ccccc2)c2ccccc2)cc1 (stereo partly drawn) | > 5000
5 | COc1cccc2c1C(=O)c1c(O)c3c(c(O)c1C2=O)CC(C(C)=O)C[C@@H]3OC1CC(NC(=O)C(F)(F)F)C(O)C(C)O1 (stereo partly drawn) | 3950
6 | COc1cccc2c1C(=O)c1c(O)c3c(c(O)c1C2=O)C[C@@](O)(C(=O)CO)C[C@@H]3O[C@H]1C[C@H](N)[C@H](O)[C@H](C)O1 [DOXORUBICIN] | 66

The remaining lines, values ahead:

Row | IC50 [nM] | SMILES
7 | > 10000 | COc1cccc2c1C(=O)c1c(O)c3c(c(O)c1C2=O)C=C(C(C)=O)CC3
8 | > 10000 | COc1cccc2c1C(=O)c1c(O)c3c(c(O)c1C2=O)C[C@@H](C(C)=O)CC3
9 | 2310 | COc1cccc2c1C(=O)c1c(O)c3c(c(O)c1C2=O)C=C(C(=O)CO)C[C@@H]3OC1CC(N)C(O)C(C)O1 (stereo partly drawn)
10 | > 5000 | COc1ccc(C(OCC(=O)C2=Cc3c(O)c4c(c(O)c3[C@@H](OC3CC(N)C(O)C(C)O3)C2)C(=O)c2c(OC)cccc2C4=O)(c2ccccc2)c2ccccc2)cc1 (stereo partly drawn)
11 | 2700 | CCCCC(=O)OCC(=O)C1=Cc2c(O)c3c(c(O)c2[C@@H](OC2CC(NC(=O)C(F)(F)F)C(O)C(C)O2)C1)C(=O)c1c(OC)cccc1C3=O (stereo partly drawn)
12 | 2560 | COc1cccc2c1C(=O)c1c(O)c3c(c(O)c1C2=O)C=C(C(C)=O)C[C@@H]3OC1CC(NC(=O)C(F)(F)F)C(O)C(C)O1 (stereo partly drawn)
13 | 40 | COc1cccc2c1C(=O)c1c(O)c3c(c(O)c1C2=O)C[C@@](O)(C(C)=O)C[C@@H]3O[C@H]1C[C@H](N)[C@H](O)[C@H](C)O1 [DAUNORUBICIN]
